This is an account of results in ChEMBL document CHEMBL1157157, “N-Aroyl-3,5-bis(benzylidene)-4-piperidones: a novel class of antimycobacterial agents” (Bioorg Med Chem, 2008).

Structures are written as SMILES.

In data set [1] the test system is Mycobacterium tuberculosis. Nature of the data set: Antimycobacterial activity against Mycobacterium tuberculosis H37Rv at 6.25 ug/ml by broth microdilution assay. It counts as functional. The method, boiled down: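 Single-concentration screen at 6.25 µg/mL against M. tuberculosis H37Rv (ATCC 27294), broth microdilution in BACTEC 12B medium. Read-out is % growth inhibition versus controls. At least 90% inhibition counted as active.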
Background: Dilution methods test growth across graded concentrations, often in twofold steps.

Data set [2] has as its system Mus musculus. Nature of the data set: Neurotoxicity in mouse at 100 mg/kg after 0.5 hrs. The format is toxicity, organism-based. Details: dose 100 mg/kg. The following applies: in vivo. The method, boiled down:
(§1)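 Mice dosed intraperitoneally at 30, 100 and 300 mg/kg; 1a and 1b given as hydrochloride salts. Observed 0.5 and 4 h after dosing. Value is number of animals showing neurological deficit over number dosed. Deaths also recorded.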

Data set [3] deals with Rattus norvegicus. Nature of the data set: Neurotoxicity in rat at 30 mg/kg, po after 0.5 hrs. It counts as toxicity, organism-based. To be noted: in vivo. Details: dose 30 mg/kg, route oral. The method, boiled down: (§2)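 Rats dosed orally at 30 or 50 mg/kg and examined for neurotoxicity 0.25, 0.5, 1, 2 and 4 h after dosing. Four animals per group, with three rats at one 0.5 h time point.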

A short description of data set [4]: Lipophilicity, log P of the compound. The following applies: octanol/water. The format is physicochemical. Summed up: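 log P calculated with ACD algorithm and database statistics; not measured experimentally.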
The subject of data set [5] is Mus musculus. Put plainly: Neurotoxicity in mouse at 100 mg/kg after 4 hrs. It counts as toxicity, organism-based. Details: dose 100 mg/kg. The following applies: in vivo. Summed up:
as §1

The test system of data set [6] is Mus musculus. Nature of the data set: Neurotoxicity in mouse at 300 mg/kg after 4 hrs. The format is toxicity, organism-based. On the set-up: dose 300 mg/kg. The following applies: in vivo. Summed up:
as §1

The test system of data set [7] is Rattus norvegicus. Nature of the data set: Neurotoxicity in rat at 30 mg/kg, po after 2 hrs. It counts as toxicity, organism-based. Details: dose 30 mg/kg, route oral. To be noted: in vivo. The method, boiled down: as §2
Data set [8] has as its system Mus musculus. Nature of the data set: Neurotoxicity in mouse at 300 mg/kg after 0.5 hrs. On the set-up: dose 300 mg/kg. The following applies: in vivo. The format is toxicity, organism-based. The method, boiled down: as §1
In data set [9] the test system is Rattus norvegicus. Put plainly: Neurotoxicity in rat at 30 mg/kg, po after 4 hrs. It counts as toxicity, organism-based. On the set-up: dose 30 mg/kg, route oral. To be noted: in vivo. The method, boiled down: as §2
Data set [10] has as its system Rattus norvegicus. Nature of the data set: Neurotoxicity in rat at 50 mg/kg, po after 1 hr. The format is toxicity, organism-based. On the set-up: dose 50 mg/kg, route oral. The following applies: in vivo. Summed up: as §2

`CN(C)CCOc1ccc(C(=O)N2C/C(=C\c3ccc([N+](=O)[O-])cc3)C(=O)/C(=C/c3ccc([N+](=O)[O-])cc3)C2)cc1.Cl`: the inhibition (commonly the share of the control response that was lost under treatment) at 6.25 µg/mL in [1] was found to be 27%. The Activity entry in the data set with Mus musculus [2], in the data set on Rattus norvegicus [3] and with Mus musculus [5] was “Non-toxic” each time. Also, the log partition coefficient (logP) (as a rule, the decadic logarithm of the partition coefficient of the neutral form, usually between octanol and water) in [4] (read-out: logP) was determined as 5.5.
For `Cl.O=C1/C(=C/c2ccc(Cl)cc2)CN(C(=O)c2ccc(OCCN3CCOCC3)cc2)C/C1=C\c1ccc(Cl)cc1`, testing at 6.25 µg/mL in data set [1] gave an inhibition of 0%. Besides, the Activity entry with Mus musculus [2], in the data set on Mus musculus [6], in the data set with Mus musculus [5], in the data set on Rattus norvegicus [7] and with Mus musculus [8] was “Non-toxic” throughout. In addition, in data set [4] (read-out: logP), the lipophilicity (logP) was 6.4.
`CC[N+](C)(CC)CCOc1ccc(C(=O)N2C/C(=C\c3ccc([N+](=O)[O-])cc3)C(=O)/C(=C/c3ccc([N+](=O)[O-])cc3)C2)cc1.[I-]`: the Activity entry in the data set on Rattus norvegicus [9] was “Non-toxic”; in the data set with Mus musculus [6], “Toxic”; with Mus musculus [8], “Toxic”. In data set [1], this compound displayed an inhibition at 6.25 µg/mL of 0%. Besides, the logP in data set [4] (read-out: logP) was found to be 1.8.
As for `CCN(CC)CCOc1ccc(C(=O)N2C/C(=C\c3ccccc3)C(=O)/C(=C/c3ccccc3)C2)cc1.Cl`, the Activity result in the data set on Rattus norvegicus [10], in the data set with Mus musculus [6] and with Mus musculus [5] was “Non-toxic” throughout. This compound also had an inhibition at 6.25 µg/mL in [1] of 99%. In data set [4], this compound gave a lipophilicity (logP) of 7.
